Laboratory results from ChEMBL document CHEMBL1151442, “Genetic and phenotypic identification of fusidic acid-resistant mutants with the small-colony-variant phenotype in Staphylococcus aureus” (2007).
Values after ≈ are worked out from the molar mass of the structure shown.

What was measured:
Type in all cases: functional
Staphylococcus aureus [1] = assay: Antibacterial activity against kanamycin-resistant Staphylococcus aureus AH349 (SCV-21) harboring -1 frameshift mutation at nucleotide 404 in rplF gene after 18 to 24 hrs by Etest strip assay
Procedure, shortened: (§1)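 SCVs of a Rifr 8325-4 derivative were selected on LA with KAN at 8, 16 or 24 μg/ml for 48 h at 37°C. They were purified at the same KAN level and screened on LA plus FA 1 μg/ml.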

Staphylococcus aureus [2] = assay: Antibacterial activity against kanamycin-resistant Staphylococcus aureus AH351 (SCV-23) harboring -4 frameshift mutation at nucleotide 45-48 in rplF gene after 18 to 24 hrs by Etest strip assay; procedure, shortened: as §1
Staphylococcus aureus [3] = assay: Antibacterial activity against kanamycin-resistant Staphylococcus aureus AH331 (SCV-3) harboring Arg659His mutation in fusA gene after 18 to 24 hrs by Etest strip assay; procedure, shortened: as §1
Staphylococcus aureus [4] = assay: Antibacterial activity against kanamycin-resistant Staphylococcus aureus AH329 (SCV-1) harboring Arg659Cys mutation in fusA gene after 18 to 24 hrs by Etest strip assay; procedure, shortened: as §1
Staphylococcus aureus [5] = assay: Antibacterial activity against kanamycin-resistant and fusidic acid-susceptible Staphylococcus aureus AH298 harboring Gly664Val mutation in fusA gene after 18 to 24 hrs by Etest strip assay
Procedure, shortened: (§2)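 Etest MIC: a single colony was suspended in 0.9% NaCl to 0.5 McFarland and swabbed over Mueller-Hinton agar. The strip was applied and plates were incubated at 37°C for 18 to 24 h until an SCV lawn grew.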

Staphylococcus aureus [6] = assay: Antibacterial activity against kanamycin-resistant Staphylococcus aureus AH364 (SCV-36) harboring Asp434Asn mutation in fusA gene after 18 to 24 hrs by Etest strip assay; procedure, shortened: as §1
Staphylococcus aureus [7] = assay: Antibacterial activity against fusidic acid-resistant Staphylococcus aureus AH206 harboring Arg464Ser mutation in fusA gene after 18 to 24 hrs by Etest strip assay
Procedure, shortened: (§3)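 Mutants of lab strain 8325-4 were selected on LA with FA 2 μg/ml for 48 h at 37°C and purified on selective medium. For the MIC, one colony was suspended in 0.9% NaCl to 0.5 McFarland and swabbed onto Mueller-Hinton agar. An Etest strip was applied and plates were incubated at 37°C for 18–24 h until the lawn was evident.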

Staphylococcus aureus [8] = assay: Antibacterial activity against kanamycin-resistant Staphylococcus aureus AH374 (SCV-46) harboring -5 frameshift mutation at nucleotide 236-240 in rplF gene after 18 to 24 hrs by Etest strip assay; procedure, shortened: as §1
Staphylococcus aureus [9] = assay: Antibacterial activity against kanamycin-resistant Staphylococcus aureus AH332 (SCV-4) harboring Ala655Glu mutation in fusA gene after 18 to 24 hrs by Etest strip assay; procedure, shortened: as §1
Staphylococcus aureus [10] = assay: Antibacterial activity against kanamycin-resistant Staphylococcus aureus AH367 (SCV-39) harboring Gly664Ser mutation in fusA gene after 18 to 24 hrs by Etest strip assay; procedure, shortened: as §1
Staphylococcus aureus [11] = assay: Antibacterial activity against fusidic acid-susceptible wild type Staphylococcus aureus 8325-4 after 18 to 24 hrs by Etest strip assay
Procedure, shortened: (§4)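 The inoculum was a single colony suspended in 0.9% NaCl to 0.5 McFarland and swabbed over a Mueller-Hinton agar plate. An Etest gradient strip was then applied, and the plate was incubated at 37°C for 18 to 24 h until lawn growth was evident. MIC was read from the strip following the manufacturer's instructions.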

Staphylococcus aureus [12] = assay: Antibacterial activity against kanamycin-resistant Staphylococcus aureus AH352 (SCV-24) harboring -1 frameshift mutation at nucleotide 106 in rplF gene after 18 to 24 hrs by Etest strip assay; procedure, shortened: as §1
Staphylococcus aureus [13] = assay: Antibacterial activity against kanamycin-resistant and fusidic acid-susceptible Staphylococcus aureus AH417 harboring -1 frameshift mutation at nucleotide 422 in rplF gene after 18 to 24 hrs by Etest strip assay; procedure, shortened: as §2
Staphylococcus aureus [14] = assay: Antibacterial activity against kanamycin-resistant Staphylococcus aureus AH392 (SCV-64) harboring -1 frameshift mutation at nucleotide 383 in rplF gene after 18 to 24 hrs by Etest strip assay; procedure, shortened: as §2
Staphylococcus aureus [15] = assay: Antibacterial activity against kanamycin-resistant and fusidic acid-susceptible Staphylococcus aureus AH288 harboring Gly617Asp mutation in fusA gene after 18 to 24 hrs by Etest strip assay; procedure, shortened: as §2
Staphylococcus aureus [16] = assay: Antibacterial activity against kanamycin-resistant Staphylococcus aureus AH340 (SCV-12) harboring Gly617Asp mutation in fusA gene after 18 to 24 hrs by Etest strip assay; procedure, shortened: as §1
Staphylococcus aureus [17] = assay: Antibacterial activity against fusidic acid-resistant Staphylococcus aureus AH204 harboring deletion of nucleotide 203-231 in rplF gene after 18 to 24 hrs by Etest strip assay; procedure, shortened: as §3
Staphylococcus aureus [18] = assay: Antibacterial activity against kanamycin-resistant and fusidic acid-susceptible Staphylococcus aureus AH421 harboring Pro404Arg mutation in fusA gene after 18 to 24 hrs by Etest strip assay; procedure, shortened: as §2
Staphylococcus aureus [19] = assay: Antibacterial activity against kanamycin-resistant and fusidic acid-susceptible Staphylococcus aureus AH290 harboring duplication mutation at nucleotide 202-293 in rplF gene after 18 to 24 hrs by Etest strip assay; procedure, shortened: as §2
Staphylococcus aureus [20] = assay: Antibacterial activity against kanamycin-resistant Staphylococcus aureus AH346 (SCV-18) harboring -1 frameshift mutation at nucleotide 238 in rplF gene after 18 to 24 hrs by Etest strip assay; procedure, shortened: as §1
Staphylococcus aureus [21] = assay: Antibacterial activity against kanamycin-resistant Staphylococcus aureus AH339 (SCV-11) harboring -1 frameshift mutation at nucleotide 144 in rplF gene after 18 to 24 hrs by Etest strip assay; procedure, shortened: as §1
Staphylococcus aureus [22] = assay: Antibacterial activity against fusidic acid-resistant Staphylococcus aureus AH188 harboring Gly664Ser mutation in fusA gene after 18 to 24 hrs by Etest strip assay; procedure, shortened: as §3
Staphylococcus aureus [23] = assay: Antibacterial activity against kanamycin-resistant Staphylococcus aureus AH390 (SCV-62) harboring +1 frameshift mutation at nucleotide 84 in rplF gene after 18 to 24 hrs by Etest strip assay; procedure, shortened: as §1
Staphylococcus aureus [24] = assay: Antibacterial activity against kanamycin-resistant Staphylococcus aureus AH383 (SCV-55) harboring TAA stop codon at nucleotide 139 in rplF gene after 18 to 24 hrs by Etest strip assay; procedure, shortened: as §1
Staphylococcus aureus [25] = assay: Antibacterial activity against fusidic acid-resistant Staphylococcus aureus AH202 harboring CTG start codon at nucleotide 1 in rplF gene after 18 to 24 hrs by Etest strip assay; procedure, shortened: as §3
Staphylococcus aureus [26] = assay: Antibacterial activity against kanamycin-susceptible wild type Staphylococcus aureus AH001 after 18 to 24 hrs by Etest strip assay; procedure, shortened: as §4
Staphylococcus aureus [27] = assay: Antibacterial activity against kanamycin-resistant and fusidic acid-susceptible Staphylococcus aureus AH420 harboring deletion of nucleotide 72-80 in rplF gene after 18 to 24 hrs by Etest strip assay; procedure, shortened: as §2
Staphylococcus aureus [28] = assay: Antibacterial activity against kanamycin-resistant and fusidic acid-susceptible Staphylococcus aureus AH422 harboring +2 frameshift mutation at nucleotide 222 in rplF gene after 18 to 24 hrs by Etest strip assay; procedure, shortened: as §2
Staphylococcus aureus [29] = assay: Antibacterial activity against kanamycin-resistant and fusidic acid-susceptible Staphylococcus aureus AH291 harboring Arg659His mutation in fusA gene after 18 to 24 hrs by Etest strip assay; procedure, shortened: as §2
Staphylococcus aureus [30] = assay: Antibacterial activity against kanamycin-resistant Staphylococcus aureus AH336 (SCV-8) harboring His438Asn mutation in fusA gene after 18 to 24 hrs by Etest strip assay; procedure, shortened: as §1
Staphylococcus aureus [31] = assay: Antibacterial activity against fusidic acid-resistant Staphylococcus aureus AH190 harboring Arg464His mutation in fusA gene after 18 to 24 hrs by Etest strip assay; procedure, shortened: as §3

SMILES | MIC (Staphylococcus aureus [1]) [µg/mL] | MIC (Staphylococcus aureus [2]) [µg/mL] | MIC (Staphylococcus aureus [3]) [µg/mL] | MIC (Staphylococcus aureus [4]) [µg/mL] | MIC (Staphylococcus aureus [5]) [µg/mL] | MIC (Staphylococcus aureus [6]) [µg/mL] | MIC (Staphylococcus aureus [7]) [µg/mL] | MIC (Staphylococcus aureus [8]) [µg/mL] | MIC (Staphylococcus aureus [9]) [µg/mL] | MIC (Staphylococcus aureus [10]) [µg/mL] | MIC (Staphylococcus aureus [11]) [µg/mL] | MIC (Staphylococcus aureus [12]) [µg/mL] | MIC (Staphylococcus aureus [13]) [µg/mL] | MIC (Staphylococcus aureus [14]) [µg/mL] | MIC (Staphylococcus aureus [15]) [µg/mL] | MIC (Staphylococcus aureus [16]) [µg/mL] | MIC (Staphylococcus aureus [17]) [µg/mL] | MIC (Staphylococcus aureus [18]) [µg/mL] | MIC (Staphylococcus aureus [19]) [µg/mL] | MIC (Staphylococcus aureus [20]) [µg/mL] | further results
CC(=O)O[C@H]1C[C@@]2(C)[C@@H](C[C@@H](O)[C@H]3[C@@]4(C)CC[C@@H](O)[C@@H](C)[C@@H]4CC[C@@]32C)/C1=C(\CCC=C(C)C)C(=O)O [FUSIDIC ACID] | 4 | 16 | 8 (≈ 15.5 µM) | 12 (≈ 23.2 µM) | 6 (≈ 11.6 µM) | 256 (≈ 495 µM) | 6 (≈ 11.6 µM) | 8 | 12 (≈ 23.2 µM) | 12 (≈ 23.2 µM) | 0.125 (≈ 0.242 µM) | 4 | 24 | 4 | 6 (≈ 11.6 µM) | 4 (≈ 7.74 µM) | 4 (≈ 7.74 µM) | 3 (≈ 5.81 µM) | 8 (≈ 15.5 µM) | 8 | MIC (Staphylococcus aureus [21]): 6 µg/mL; MIC (Staphylococcus aureus [22]): 4 µg/mL (≈ 7.74 µM); MIC (Staphylococcus aureus [23]): 16 µg/mL; MIC (Staphylococcus aureus [24]): 16 µg/mL (≈ 31 µM); MIC (Staphylococcus aureus [25]): 4 µg/mL (≈ 7.74 µM); MIC (Staphylococcus aureus [26]): 0.125 µg/mL (≈ 0.242 µM); MIC (Staphylococcus aureus [27]): 12 µg/mL (≈ 23.2 µM); MIC (Staphylococcus aureus [28]): 12 µg/mL; MIC (Staphylococcus aureus [29]): 4 µg/mL (≈ 7.74 µM); MIC (Staphylococcus aureus [30]): 8 µg/mL (≈ 15.5 µM); MIC (Staphylococcus aureus [31]): 6 µg/mL (≈ 11.6 µM)
NC[C@H]1O[C@H](O[C@H]2[C@H](O)[C@@H](O[C@H]3O[C@H](CO)[C@@H](O)[C@H](N)[C@H]3O)[C@H](N)C[C@@H]2N)[C@H](O)[C@@H](O)[C@@H]1O [KANAMYCIN] | 16 | 64 | 16 (≈ 33 µM) | 12 (≈ 24.8 µM) | 32 (≈ 66 µM) | 8 (≈ 16.5 µM) | 6 (≈ 12.4 µM) | 32 | 12 (≈ 24.8 µM) | 12 (≈ 24.8 µM) | 1.5 (≈ 3.1 µM) | 6 | 256 | 12 | 16 (≈ 33 µM) | 12 (≈ 24.8 µM) | 8 (≈ 16.5 µM) | 8 (≈ 16.5 µM) | 256 (≈ 528 µM) | 8 | MIC (Staphylococcus aureus [21]): 64 µg/mL; MIC (Staphylococcus aureus [22]): 24 µg/mL (≈ 49.5 µM); MIC (Staphylococcus aureus [23]): 256 µg/mL; MIC (Staphylococcus aureus [24]): 96 µg/mL (≈ 198 µM); MIC (Staphylococcus aureus [25]): 8 µg/mL (≈ 16.5 µM); MIC (Staphylococcus aureus [26]): 1.5 µg/mL (≈ 3.1 µM); MIC (Staphylococcus aureus [27]): 256 µg/mL (≈ 528 µM); MIC (Staphylococcus aureus [28]): 128 µg/mL; MIC (Staphylococcus aureus [29]): 24 µg/mL (≈ 49.5 µM); MIC (Staphylococcus aureus [30]): 16 µg/mL (≈ 33 µM); MIC (Staphylococcus aureus [31]): 4 µg/mL (≈ 8.26 µM)
CN[C@@H]1[C@H](O[C@H]2[C@H](O[C@H]3[C@H](O)[C@@H](O)[C@H](N=C(N)N)[C@@H](O)[C@@H]3N=C(N)N)O[C@@H](C)[C@]2(O)C=O)O[C@@H](CO)[C@H](O)[C@H]1O [STREPTOMYCIN] | 64 | 256 | 24 (≈ 41.3 µM) | 24 (≈ 41.3 µM) | 6 (≈ 10.3 µM) | 24 (≈ 41.3 µM) | 8 (≈ 13.8 µM) | 96 | 12 (≈ 20.6 µM) | 16 (≈ 27.5 µM) | 3 (≈ 5.16 µM) | 24 | 256 | 16 | 32 (≈ 55 µM) | 24 (≈ 41.3 µM) | 24 (≈ 41.3 µM) | 12 (≈ 20.6 µM) | 64 (≈ 110 µM) | 24 | MIC (Staphylococcus aureus [21]): 128 µg/mL; MIC (Staphylococcus aureus [22]): 16 µg/mL (≈ 27.5 µM); MIC (Staphylococcus aureus [23]): 64 µg/mL; MIC (Staphylococcus aureus [24]): 192 µg/mL (≈ 330 µM); MIC (Staphylococcus aureus [25]): 16 µg/mL (≈ 27.5 µM); MIC (Staphylococcus aureus [26]): 3 µg/mL (≈ 5.16 µM); MIC (Staphylococcus aureus [27]): 256 µg/mL (≈ 440 µM); MIC (Staphylococcus aureus [28]): 32 µg/mL; MIC (Staphylococcus aureus [29]): 24 µg/mL (≈ 41.3 µM); MIC (Staphylococcus aureus [30]): 12 µg/mL (≈ 20.6 µM); MIC (Staphylococcus aureus [31]): 8 µg/mL (≈ 13.8 µM)
